Measured values collected from several papers.
Lines come from different studies, so protocols differ.
Effect on: cell growth or viability

| SMILES | cell line | assay | conditions | quantity | value |
| --- | --- | --- | --- | --- | --- |
| C=C(C)[C@@H]1CC[C@@H](C)C[C@H]1OCc1ccccc1 | MDA-MB-231 | MTT | 10 µM, 72 h | inhibition | 21.9% |
| Cc1c(Cc2ccccc2)c(=O)oc2c(C)c(OCC(=O)NN=Cc3ccc([N+](=O)[O-])cc3)ccc12 | MDA-MB-231 | MTT | 125 µg/mL | viability | 23.7% |
| C[C@H](NC(=O)[C@H](CC(=O)NCC(C)(C)C)NC(=O)C(=O)c1c[nH]c2ccccc12)C(=O)NCc1ccc(F)cc1F | A-375 | resazurin | 48 h | IC50 | 8870 nM |
| CCNC(=S)NNC(=O)COc1ccc2c(C)c(CC)c(=O)oc2c1C | MDA-MB-231 | MTT | 125 µg/mL | viability | 45% |
| O=C(C=Cc1ccccc1)Nc1cc(-c2ccnc(N3CCOCC3)c2)ccn1 | MDA-MB-231 | MTT | 5 µM | inhibition | 78.3% |
| CCc1c(C)c2ccc(OCc3nnc(S)n3N)c(C)c2oc1=O | MDA-MB-231 | MTT | 31.25 µg/mL | viability | 94.3% |
| C=CC(=O)NC1CCN(c2ncc3ncnc(Nc4ccc(Oc5ccc6c(c5)ncn6C)c(C)c4)c3n2)CC1 | Panc 04.03 | – | – | EC50 | 5190 nM |
| C[C@@H]1CC[C@@H]([C@](O)(CNCc2ccccc2)COCc2ccc(F)cc2)[C@H](OCc2ccc(F)cc2)C1 | MDA-MB-231 | MTT | 30 µM, 72 h | inhibition | 101% |
| Cc1c(C(=O)O)ccc2c3n(nc12)[C@@H]1[C@H](C3)N(CC2CC2)[C@@]2(C(=O)Nc3cc(Cl)ccc32)[C@H]1c1cccc(Cl)c1F | hTERT-RPE1 | – | – | IC50 | 16 nM |
| C[C@@H]1CC[C@@H]([C@](C)(O)CNCc2ccccc2F)[C@H](OCc2ccccc2)C1 | MDA-MB-231 | MTT | 30 µM, 72 h | inhibition | 44.1% |
| CCCN1C(=O)[C@H](CC(C)C)NC(=O)[C@@H](N(C)C(=O)[C@H](CC2CCC2)NC(=O)[C@@H]2C[C@@H](F)CN2C(=O)[C@@](C)(O)C(F)(F)F)CCCCNC(=O)C2(CC2)NC(=O)[C@@H]1Cc1cc(Cl)ccc1Cl | NCI-H526 | MTT | 5 days | GI50 | 41 nM |
| COc1ccc(CNC[C@@](C)(O)[C@@H]2CC[C@@H](C)C[C@H]2OCc2ccccc2)cc1 | MDA-MB-231 | MTT | 30 µM, 72 h | inhibition | 83.5% |
| C=CCNC(=S)NNC(=O)COc1ccc2c(C)c(CC)c(=O)oc2c1C | MDA-MB-231 | MTT | 250 µg/mL | viability | 5.87% |
| COc1cccc(CNC[C@@](C)(O)[C@@H]2CC[C@@H](C)C[C@H]2OCc2ccccc2)c1 | MDA-MB-231 | MTT | 10 µM, 72 h | inhibition | 36% |
| O=C(C=Cc1ccccc1)Nc1cc(-c2ccnc(N3CCC(O)CC3)c2)ccn1 | MDA-MB-231 | MTT | 72 h | IC50 | 3 nM |
